Experimental data: ChEMBL document CHEMBL1123835, “Synthesis and biological properties of actinomycin D chromophoric analogues substituted at the 7-carbon with aziridine and aminopropoxy functions” (1987)
Values after ≈ are worked out from the molar mass of the structure shown. *1 amine or outer side, *2 acyl side, *3 side chain or, on linkers, in order; H or OH if unused. Where a SMILES comes first, the peptide text is derived from it. Bridges are numbered along the chain shown (N, C = ends). Roman numbers before positions name the chains, in order. [ ]: non-standard residue; d: D form. Actinocin(1to9) = Cc1c2oc3c(C)ccc(C(=O)[*:2])c3nc-2c(C(=O)[*:1])c(N)c1=O; NMeV = CN[C@H](C(=O)O)C(C)C; Sar = CNCC(=O)O

Experiments:
B16 = assay: compound was evaluated in vitro for growth inhibition of B16 (Murine melanoma cell line) cell; format: functional; conditions: Mus musculus, read-out: ID50 (the source's name)
Summary of the method: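 Murine B16 melanoma cells were grown as a monolayer culture in log-phase growth. Compounds were dissolved in Me2SO/saline, with under 1% Me2SO in the final growth medium. ID50 (ng/mL) is the concentration giving 50% growth inhibition after 48 h, averaged over three experiments.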

[1] = Compound was evaluated for the elevation in temperature (degrees Celsius) for thermal denaturation of DNA.
Summary of the method: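 Calf-thymus DNA at 5.2 × 10^-5 M with drug at 2.5 × 10^-5 M in 0.01 M phosphate buffer (pH 7) with 10^-5 M EDTA. Thermal denaturation curves were recorded on a thermoprogrammed spectrophotometer with a quartz cell. ΔTm = Tm of DNA–drug complex minus Tm of DNA, with melting in the 67-85 °C range.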

CCRF-CEM = assay: In vitro growth inhibition of CCRF-CEM (Human leukemic lymphoblastic) cell; format: functional; conditions: read-out: ID50 (the source's name)
Summary of the method: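 Human CCRF-CEM lymphoblastic leukemia cells were grown in continuous spinner (suspension) culture in log phase. Compounds were dissolved in Me2SO/saline, with under 1% Me2SO in the final medium. ID50 (ng/mL) is the concentration giving 50% growth inhibition at 48 h, averaged over three experiments.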

[2] = Compound was evaluated for the elevation in temperature (degrees Centigrade) for thermal denaturation of DNA

IC50 (B16) | Change in Tm [1] | IC50 (CCRF-CEM) | Compound | Change in Tm [2]
> 1 µg/mL | 6.8 | > 0.75 µg/mL | C=CCOc1cc(C(=O)NC2C(=O)N[C@H](C(C)C)C(=O)N3CCC[C@H]3C(=O)N(C)CC(=O)N(C)[C@@H](C(C)C)C(=O)O[C@H]2C)c2nc3c(C(=O)NC4C(=O)N[C@H](C(C)C)C(=O)N5CCC[C@H]5C(=O)N(C)CC(=O)N(C)[C@@H](C(C)C)C(=O)O[C@H]4C)c(N)c(=O)c(C)c-3oc2c1C (some centres not stated) | –
0.0033 µg/mL (≈ 0.00263 µM) | 8 | 0.013 µg/mL (≈ 0.0104 µM) | Cc1c2oc3c(C)ccc(C(=O)N[C@@H]4C(=O)N[C@H](C(C)C)C(=O)N5CCC[C@H]5C(=O)N(C)CC(=O)N(C)[C@@H](C(C)C)C(=O)O[C@@H]4C)c3nc-2c(C(=O)N[C@@H]2C(=O)N[C@H](C(C)C)C(=O)N3CCC[C@H]3C(=O)N(C)CC(=O)N(C)[C@@H](C(C)C)C(=O)O[C@@H]2C)c(N)c1=O [DACTINOMYCIN] (I: T[dV]P[Sar][NMeV] / II: T[dV]P[Sar][NMeV]; ester I:1-I:C, II:1-II:C; linker I:N-II:N via Actinocin(1to9)) | –
0.055 µg/mL (≈ 0.0414 µM) | 4.8 | 0.06 µg/mL (≈ 0.0452 µM) | Cc1c2oc3c(C)c(OCC(C)N)cc(C(=O)NC4C(=O)N[C@H](C(C)C)C(=O)N5CCC[C@H]5C(=O)N(C)CC(=O)N(C)[C@@H](C(C)C)C(=O)O[C@H]4C)c3nc-2c(C(=O)NC2C(=O)N[C@H](C(C)C)C(=O)N3CCC[C@H]3C(=O)N(C)CC(=O)N(C)[C@@H](C(C)C)C(=O)O[C@H]2C)c(N)c1=O (some centres not stated) | –

Compound | IC50 (B16) | Change in Tm [1] | IC50 (CCRF-CEM) | Change in Tm [2]
Cc1c2oc3c(C)c(OCC4CN4)cc(C(=O)NC4C(=O)N[C@H](C(C)C)C(=O)N5CCC[C@H]5C(=O)N(C)CC(=O)N(C)[C@@H](C(C)C)C(=O)O[C@H]4C)c3nc-2c(C(=O)NC2C(=O)N[C@H](C(C)C)C(=O)N3CCC[C@H]3C(=O)N(C)CC(=O)N(C)[C@@H](C(C)C)C(=O)O[C@H]2C)c(N)c1=O (some centres not stated) | 0.11 µg/mL (≈ 0.0829 µM) | – | 0.076 µg/mL (≈ 0.0573 µM) | 2.8
